Source: ChEMBL document CHEMBL3872284, “Hydrazone Linker as a Useful Tool for Preparing Chimeric Peptide/Nonpeptide Bifunctional Compounds” (ACS Med Chem Lett, 2017)
Calls of active or inactive are those of the source. The calls are words filed in the database; no cut-off is given here.

Tests used:
[1] = molecular target: T1, Delta-type opioid receptor (Rattus norvegicus, UniProt P33533); experiment: Displacement of [3H]DELT2 from DOR in Sprague-Dawley rat brain homogenate measured after 180 mins by scintillation counting analysis; assay type: tissue-based
Mu-type opioid receptor [2] = molecular target: T2, Mu-type opioid receptor (Rattus norvegicus, UniProt P33535); experiment: Displacement of [3H]DAMGO from MOR in Sprague-Dawley rat brain homogenate measured after 180 mins by scintillation counting analysis; assay type: tissue-based
Mus musculus [3] = experiment: Analgesic activity in C57BL6 mouse assessed as effect on thermal stimulus-induced tail-flick latency at 20 to 80 umol/kg, iv measured after 5 mins; assay type: functional
Procedure, shortened: (§1)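 Tail-flick test after intravenous injection. Latencies recorded at time points from 5 to 120 min post-dose and converted to % maximal possible effect (%MPE). Groups of n=6–8 animals, compared against a morphine-treated group.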

Mu-type opioid receptor [4] = molecular target: T2, Mu-type opioid receptor; experiment: Displacement of [3H]DAMGO from MOR in rat brain homogenate measured after 60 mins by microbeta scintillation counting analysis; assay type: tissue-based
Substance-P receptor = Substance-P receptor (Rattus norvegicus, UniProt P14600); experiment: Displacement of [Leu-3,4,5-3H(N)]-Substance P from NK1 receptor in rat brain homogenate measured after 60 mins by microbeta scintillation counting analysis; assay type: tissue-based
[5] = molecular target: T1, Delta-type opioid receptor; experiment: Displacement of [3H]DELT2 from DOR in rat brain homogenate measured after 60 mins by microbeta scintillation counting analysis; assay type: tissue-based
Mus musculus [6] = experiment: Analgesic activity in C57BL6 mouse assessed as effect on thermal stimulus-induced tail-flick latency at 80 umol/kg, iv measured after 120 mins relative to control; assay type: functional; procedure, shortened: as §1
Rattus norvegicus [7] = experiment: Analgesic activity in Wistar rat assessed as effect on thermal stimulus-induced tail-flick latency at 2 nmol/kg administered intrathecally measured after 15 mins relative to control; assay type: functional
Procedure, shortened: (§2)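 Intrathecal injection followed by tail-flick testing at 5 to 120 min post-injection. Responses expressed as % maximal possible effect (%MPE). Doses given in nmol/kg. n=6–8 animals per group, with a morphine group and statistics versus morphine.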

Mus musculus [8] = experiment: Analgesic activity in C57BL6 mouse assessed as effect on thermal stimulus-induced tail-flick latency at 80 umol/kg, iv measured after 60 mins relative to control; assay type: functional; procedure, shortened: as §1
Mus musculus [9] = experiment: Analgesic activity in C57BL6 mouse assessed as effect on thermal stimulus-induced tail-flick latency at 80 umol/kg, iv measured up to 30 mins relative to control; assay type: functional; procedure, shortened: as §1
Mus musculus [10] = experiment: Analgesic activity in C57BL6 mouse assessed as effect on thermal stimulus-induced paw withdrawal latency at 80 umol/kg, iv measured after 30 mins by plantar test relative to control; assay type: functional
Procedure, shortened: (§3)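 Heat-induced paw withdrawal (plantar test) after intravenous dosing. Readings taken over a time course to 120 min post-injection and expressed as % maximal possible effect (%MPE). n=6–8 animals per group, with morphine-treated animals as comparator and significance testing versus morphine.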

Mus musculus [11] = experiment: Analgesic activity in C57BL6 mouse assessed as increase in thermal stimulus-induced paw withdrawal latency at 48 umol/kg, iv measured after 30 mins by plantar test; assay type: functional, organism-based; procedure, shortened: as §3
Rattus norvegicus [12] = experiment: Analgesic activity in Wistar rat assessed as increase in thermal stimulus-induced tail-flick latency at 12 nmol/kg administered intrathecally measured up to 60 mins; assay type: functional; procedure, shortened: as §2

T1 sequence (P33533 whole entry): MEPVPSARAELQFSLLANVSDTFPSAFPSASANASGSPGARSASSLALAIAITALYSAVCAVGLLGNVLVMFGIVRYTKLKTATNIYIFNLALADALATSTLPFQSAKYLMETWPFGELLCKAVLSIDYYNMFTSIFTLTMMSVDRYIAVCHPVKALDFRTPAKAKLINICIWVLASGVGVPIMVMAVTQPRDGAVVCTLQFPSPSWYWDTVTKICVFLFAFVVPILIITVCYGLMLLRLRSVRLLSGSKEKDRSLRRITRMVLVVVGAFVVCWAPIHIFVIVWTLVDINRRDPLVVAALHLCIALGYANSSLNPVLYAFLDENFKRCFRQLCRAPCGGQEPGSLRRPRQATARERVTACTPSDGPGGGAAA
T2 sequence (P33535 whole entry): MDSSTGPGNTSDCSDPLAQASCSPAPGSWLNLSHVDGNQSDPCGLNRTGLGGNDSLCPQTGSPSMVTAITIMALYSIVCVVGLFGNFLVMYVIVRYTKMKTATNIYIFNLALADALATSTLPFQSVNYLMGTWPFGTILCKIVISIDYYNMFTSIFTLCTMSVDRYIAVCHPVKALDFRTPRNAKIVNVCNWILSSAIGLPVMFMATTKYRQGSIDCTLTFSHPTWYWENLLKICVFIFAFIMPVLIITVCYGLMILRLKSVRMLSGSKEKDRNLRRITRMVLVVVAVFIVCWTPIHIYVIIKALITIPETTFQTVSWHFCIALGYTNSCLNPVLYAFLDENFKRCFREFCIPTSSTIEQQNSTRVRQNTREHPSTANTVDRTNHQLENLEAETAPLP
Sequence of Substance-P receptor (P14600 whole entry): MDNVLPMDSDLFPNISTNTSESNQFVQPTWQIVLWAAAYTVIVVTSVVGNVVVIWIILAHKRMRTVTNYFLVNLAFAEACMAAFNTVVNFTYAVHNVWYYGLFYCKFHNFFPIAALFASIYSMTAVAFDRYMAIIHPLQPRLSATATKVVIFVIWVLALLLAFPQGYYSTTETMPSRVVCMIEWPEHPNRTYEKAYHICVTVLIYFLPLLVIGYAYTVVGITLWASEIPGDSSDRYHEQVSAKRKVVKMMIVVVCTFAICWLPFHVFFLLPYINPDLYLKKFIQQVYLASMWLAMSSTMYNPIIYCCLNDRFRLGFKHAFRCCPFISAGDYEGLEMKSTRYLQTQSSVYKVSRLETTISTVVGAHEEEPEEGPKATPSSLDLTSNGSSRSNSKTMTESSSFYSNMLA

For C[C@@H](NC(=O)[C@@H](N)Cc1ccc(O)cc1)C(=O)NCC(=O)N[C@@H](Cc1ccccc1)C(=O)NNC(=O)[C@@H](N)Cc1ccccc1, the IC50 [1] was 15 nM and the IC50 (Mu-type opioid receptor [2]) was 0.74 nM.

For C[C@@H](NC(=O)[C@@H](N)Cc1ccc(O)cc1)C(=O)NCC(=O)N[C@@H](Cc1ccccc1)C(=O)N/N=C/c1cc(C(F)(F)F)cc(C(F)(F)F)c1.O=C(O)C(F)(F)F, the MPE (Mus musculus [3]) was 84.81%, the IC50 (Mu-type opioid receptor [4]) was 12.7 nM and the IC50 (Substance-P receptor) was 4.24 nM. The IC50 [5] was 74.2 nM, the MPE (Mus musculus [6]) was 16.84% and the MPE (Rattus norvegicus [7]) was 80.31%. The MPE (Mus musculus [8]) was 69.84%, the MPE (Mus musculus [9]) was 94.26% and the MPE (Mus musculus [10]) was 75.41%.

With CN1CC[C@]23c4c5ccc(O)c4O[C@H]2[C@@H](O)C=C[C@H]3[C@H]1C5 the Activity (Mus musculus [11]) was “Active” and the Activity (Rattus norvegicus [12]) was “Active”.

For C[C@@H](NC(=O)[C@@H](N)Cc1ccc(O)cc1)C(=O)NCC(=O)N[C@@H](Cc1ccccc1)C(=O)NN, the IC50 [1] was 230 nM and the IC50 (Mu-type opioid receptor [2]) was 4.7 nM.
